Assays:
Rattus norvegicus [1] = test: Urinary excretion ratio in rat assessed as radioactivity at 10 mg/kg, iv after 7 days; format: ADME, organism-based, Urine; design: dose 10 mg/kg, route intravenous; conditions: in vivo, 168 h
Method in brief: (§1)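 Rats were dosed i.v. via the tail vein with [14C]CS-023 at 10 mg/kg (4.58 MBq/kg) in saline, then kept in individual metabolic cages for separate urine and feces collection over 7 days. Samples up to 24 h were collected at around 4°C into 0.5 M MOPS pH 6.0, and feces were homogenized. Radioactivity was measured by liquid scintillation counting. Parent drug and metabolite were apportioned by silica TLC (3% NaCl:acetonitrile 2:1) with imaging-plate analysis. n=4.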

Macaca fascicularis [2] = test: Fecal excretion ratio in monkey assessed as radioactivity at 10 mg/kg, iv after 7 days; conditions: cynomolgus monkey, in vivo, 168 h
Rattus norvegicus [3] = test: Biliary excretion in bile duct cannulated rat assessed as radioactivity at 10 mg/kg, iv after 48 h; format: ADME, organism-based; design: dose 10 mg/kg, route intravenous; conditions: in vivo
Method in brief: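 Rats had bile-duct cannulation by laparotomy under diethyl ether and were housed in Bollman cages. They were then dosed i.v. with [14C]CS-023 at 10 mg/kg in saline. Bile was collected on ice over set intervals, and radioactivity was measured by liquid scintillation counting.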

Macaca fascicularis [4] = test: AUC (0-inf) in monkey assessed as radioactivity at 10 mg/kg, iv; conditions: cynomolgus monkey, in vivo
Rattus norvegicus [5] = test: Fecal excretion ratio in rat assessed as radioactivity at 10 mg/kg, iv after 7 days; format: ADME, organism-based; design: dose 10 mg/kg, route intravenous; conditions: in vivo, 168 h; method in brief: as §1
Macaca fascicularis [6] = test: Urinary excretion ratio in monkey assessed as radioactivity at 10 mg/kg, iv after 7 days; conditions: cynomolgus monkey, in vivo, 168 h
Rattus norvegicus [7] = test: AUC (0-inf) in rat assessed as radioactivity at 10 mg/kg, iv; format: ADME, organism-based, Plasma; design: time infinity, dose 10 mg/kg, route intravenous; conditions: in vivo
Method in brief: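 [14C]CS-023 with unlabeled drug in saline, 10 mg/kg single i.v. bolus (rats via tail vein, 4.58 MBq/kg; monkeys via cephalic vein, 3 MBq/kg). Blood drawn with heparin (rat jugular, monkey femoral vein) at set times. Plasma centrifuged at 4°C, and total radioactivity counted by liquid scintillation with tissue solubilizer. Quantitation limit was twice background.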

Activity (Rattus norvegicus [1]): 87.1% | Activity (Macaca fascicularis [2]): 7.5% | Activity (Rattus norvegicus [3]): 0.54% | AUC (Macaca fascicularis [4]): 87400 ng·h/mL | Activity (Rattus norvegicus [5]): 12.5% | Activity (Macaca fascicularis [6]): 88% | AUC (Rattus norvegicus [7]): 26800 ng·h/mL
SMILES: C[C@@H](O)[C@H]1C(=O)N2[C@@H]1[C@@H](C)C(S[C@H]1C[C@@H](C(=O)N3CC[C@H](NC(=O)CNC(=N)N)C3)N(C)C1)=[14C]2C(=O)O
